From ChEMBL document CHEMBL1148922, “Triterpenoids from Brazilian Ilex species and their in vitro antitrypanosomal activity” (J Nat Prod, 2004)

What was measured:
Trypanosoma cruzi = experiment: Antitrypanosomal activity against Trypanosoma cruzi Tulahuen CL2 by microdilution method; type: functional, organism-based
In short: (§1)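 In vitro test run by the WHO procedure, using serial microdilution in a 96-well microtiter integrated system.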

Trypanosoma brucei = experiment: Antitrypanosomal activity against Trypanosoma brucei S427 by microdilution method; type: functional, organism-based; in short: as §1

Row | IC50 (Trypanosoma cruzi) [µM] | IC50 (Trypanosoma brucei) [µM] | Compound
1 | > 32 | > 32 | CC1(C)CC[C@]2(C(=O)O[C@@H]3O[C@H](CO)[C@@H](O)[C@H](O)[C@H]3O)CC[C@]3(C)C(=CC[C@@H]4[C@@]5(C)CC[C@H](O[C@@H]6O[C@H](CO)[C@H](O)[C@H](O)[C@H]6O[C@@H]6O[C@H](CO)[C@@H](O)[C@H](O)[C@H]6O)C(C)(C)[C@@H]5CC[C@]43C)[C@@H]2C1
2 | 10 | 4 | CC1(C)CC[C@]2(C(=O)O)CC[C@]3(C)C(=CC[C@@H]4[C@@]5(C)CC[C@H](O[C@@H]6O[C@H](CO)[C@H](O)[C@H](O)[C@H]6O[C@@H]6O[C@H](CO)[C@@H](O)[C@H](O)[C@H]6O)C(C)(C)[C@@H]5CC[C@]43C)[C@@H]2C1
3 | > 32 | > 32 | C[C@H]1CC[C@]2(C(=O)O)CC[C@]3(C)C(=CC[C@@H]4[C@@]5(C)CC[C@H](O[C@@H]6OC[C@H](O)[C@H](O)[C@H]6O)[C@](C)(CO)[C@@H]5CC[C@]43C)[C@@H]2[C@]1(C)O [BREVICUSPISAPONIN 1]
4 | > 32 | 16 | C[C@H]1CC[C@]2(C(=O)O)CC[C@]3(C)C(=CC[C@@H]4[C@@]5(C)CC[C@H](O[C@@H]6OC[C@H](O)[C@H](O)[C@H]6O)C(CO)(CO)[C@@H]5CC[C@]43C)[C@@H]2[C@]1(C)O [BREVICUSPISAPONIN 2]
5 | > 32 | > 32 | C[C@@H]1CC[C@]2(C(=O)O[C@@H]3O[C@H](CO)[C@@H](O)[C@H](O)[C@H]3O)CC[C@]3(C)C(=CC[C@@H]4[C@@]5(C)CC[C@H](O[C@@H]6OC[C@H](O)[C@H](O[C@@H]7O[C@H](CO)[C@@H](O)[C@H](O)[C@H]7O)[C@H]6O)C(C)(C)[C@@H]5CC[C@]43C)[C@@H]2[C@]1(C)O [ILEKUDINOSIDE E]
6 | > 32 | > 32 | C[C@H]1[C@H](C)CC[C@]2(C(=O)O[C@@H]3O[C@H](CO)[C@@H](O)[C@H](O)[C@H]3O)CC[C@]3(C)C(=CC[C@@H]4[C@@]5(C)CC[C@H](O[C@@H]6OC[C@H](O)[C@H](O[C@@H]7O[C@H](CO)[C@@H](O)[C@H](O)[C@H]7O)[C@H]6O)C(C)(C)[C@@H]5CC[C@]43C)[C@H]12 [MATESAPONIN 1]
7 | > 32 | > 32 | C[C@H]1[C@H](C)CC[C@]2(C(=O)O[C@@H]3O[C@H](CO[C@@H]4O[C@H](CO)[C@@H](O)[C@H](O)[C@H]4O)[C@@H](O)[C@H](O)[C@H]3O)CC[C@]3(C)C(=CC[C@@H]4[C@@]5(C)CC[C@H](O[C@@H]6OC[C@H](O)[C@H](O[C@@H]7O[C@H](CO)[C@@H](O)[C@H](O)[C@H]7O)[C@H]6O)C(C)(C)[C@@H]5CC[C@]43C)[C@H]12 [MATESAPONIN 3]
8 | > 32 | > 32 | C[C@H]1[C@H](C)CC[C@]2(C(=O)O[C@@H]3O[C@H](CO[C@@H]4O[C@H](CO)[C@@H](O)[C@H](O)[C@H]4O)[C@@H](O)[C@H](O)[C@H]3O)CC[C@]3(C)C(=CC[C@@H]4[C@@]5(C)CC[C@H](O[C@@H]6OC[C@H](O)[C@H](O[C@@H]7O[C@H](CO)[C@@H](O)[C@H](O)[C@H]7O)[C@H]6O[C@@H]6O[C@@H](C)[C@H](O)[C@@H](O)[C@H]6O)C(C)(C)[C@@H]5CC[C@]43C)[C@H]12 [MATESAPONIN 4]
9 | 0.39 |  | CC1CS(=O)(=O)CCN1/N=C/c1ccc([N+](=O)[O-])o1 (configuration not stated) [NIFURTIMOX]
10 | > 32 | 17 | CC(=O)O[C@H]1CC[C@]2(C)[C@H]3CC=C4[C@@H]5[C@@H](C)[C@H](C)CC[C@]5(C(=O)O)CC[C@@]4(C)[C@]3(C)CC[C@H]2C1(C)C [O-ACETYLURSOLIC ACID]
11 | > 32 | > 32 | C[C@@H]1CC[C@]2(C(=O)O[C@@H]3O[C@H](CO)[C@@H](O)[C@H](O)[C@H]3O)CC[C@]3(C)C(=CC[C@@H]4[C@@]5(C)CC[C@H](O)[C@@](C)(CO)[C@@H]5CC[C@]43C)[C@@H]2[C@]1(C)O [PEDUNCULOSIDE]
12 | > 32 | > 32 | CC(=O)OC[C@H]1O[C@@H](OC(=O)[C@]23CC[C@@H](C)[C@@](C)(OC(C)=O)[C@H]2C2=CC[C@@H]4[C@@]5(C)CC[C@H](O[C@@H]6OC[C@H](OC(C)=O)[C@H](O[C@@H]7O[C@H](COC(C)=O)[C@@H](OC(C)=O)[C@H](OC(C)=O)[C@H]7OC(C)=O)[C@H]6OC(C)=O)C(C)(C)[C@@H]5CC[C@@]4(C)[C@]2(C)CC3)[C@H](OC(C)=O)[C@@H](OC(C)=O)[C@@H]1OC(C)=O [PERACETYL ILEXOSIDE II]
13 | 4 | 4 | C[C@H]1[C@H](C)CC[C@]2(C(=O)O)CC[C@]3(C)C(=CC[C@@H]4[C@@]5(C)CC[C@H](O)C(C)(C)[C@@H]5CC[C@]43C)[C@H]12 [URSOLIC ACID]
14 | > 32 | > 32 | C[C@H]1[C@H](C)CC[C@]2(CO)CC[C@]3(C)C(=CC[C@@H]4[C@@]5(C)CC[C@H](O)C(C)(C)[C@@H]5CC[C@]43C)[C@H]12 [UVAOL]
